The record followed here is ChEMBL document CHEMBL1127469, “Decapeptide agonists of human C5a: the relationship between conformation and spasmogenic and platelet aggregatory activities” (J Med Chem, 1994).

Bridge positions count the residues as written; N and C are the ends. Peptide text beside a SMILES is read from it. Bounds are passed on as bounds.

Assay [1] concerns the target T1, C5a anaphylatoxin chemotactic receptor 1 (Homo sapiens) (UniProt P21730).
T1 sequence (whole entry): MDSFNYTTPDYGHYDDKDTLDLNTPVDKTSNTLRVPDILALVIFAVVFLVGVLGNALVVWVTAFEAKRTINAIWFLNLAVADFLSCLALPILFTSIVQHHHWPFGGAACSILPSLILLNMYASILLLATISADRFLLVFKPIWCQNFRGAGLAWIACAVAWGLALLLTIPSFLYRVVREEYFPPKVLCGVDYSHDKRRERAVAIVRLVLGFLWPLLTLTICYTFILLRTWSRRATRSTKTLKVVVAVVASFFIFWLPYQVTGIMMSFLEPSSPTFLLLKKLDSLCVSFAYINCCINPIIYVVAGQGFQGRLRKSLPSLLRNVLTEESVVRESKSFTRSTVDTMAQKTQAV
Put plainly: Pharmacological activity against C5a receptor in human fetal artery. In short, it runs like this: (§1)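 Isometric contraction of tissue strips in 2 mL organ baths of Krebs-Ringers solution, 37 °C, pH 7.4, gassed with 95% O2/5% CO2, equilibrated 1 h. Tachyphylaxis prevents cumulative curves, so each strip gets one peptide concentration, then histamine 10 μM. Response is taken as % of the histamine maximum. EC50 comes from probit analysis, reported as pD2 (-log EC50, M), mean ± SE.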

The species named for assay [2] is Cavia porcellus. Briefly: Platelet aggregation in guinea pig. The format is functional. The essentials:
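Platelet-rich plasma from arterial blood of anesthetized male Hartley guinea pigs, diluted to 3 × 10^8 platelets/mL in 0.39% sodium citrate. Peptides are serially diluted 1.5-fold and shaken with plasma and a 3 mm glass bead at 100 rpm, 5 min, 37 °C. Aggregation is scored visually at 40×. The threshold is the greatest dilution giving visible aggregation. At least three independent duplicate runs; C5a and C3a serve as standards.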

The next assay is filed under the species Homo sapiens. Briefly: Effective dose required for smooth muscle contraction in human fetal artery. The format is functional. As to conditions: Muscle tissue. The essentials:
as §1

In assay [3] the target is T2, C5a anaphylatoxin chemotactic receptor 1 (Cavia porcellus) (UniProt O70129).
T2 sequence (whole entry): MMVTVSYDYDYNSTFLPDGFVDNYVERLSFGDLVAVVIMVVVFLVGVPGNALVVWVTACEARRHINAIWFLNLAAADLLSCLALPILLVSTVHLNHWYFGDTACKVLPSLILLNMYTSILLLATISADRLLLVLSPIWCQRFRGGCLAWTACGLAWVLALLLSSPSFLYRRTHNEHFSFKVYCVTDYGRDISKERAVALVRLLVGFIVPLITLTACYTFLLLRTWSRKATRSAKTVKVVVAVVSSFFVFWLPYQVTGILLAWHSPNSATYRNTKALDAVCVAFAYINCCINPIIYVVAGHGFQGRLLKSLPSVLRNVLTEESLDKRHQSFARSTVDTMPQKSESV
Briefly: Pharmacological activity against C5a receptor in guinea pig ileum. The assay is classed as tissue-based. The essentials:
as §1

The species entered for assay [4] is Cavia porcellus. Put plainly: Effective dose required for smooth muscle contraction in guinea pig ileum. The assay is classed as functional. As to conditions: Muscle tissue. The essentials: as §1
For assay [5], the species on record is Cavia porcellus. Briefly: Effective dose required for smooth muscle contraction in Guinea pig lung parenchyma. The format is functional. In short, it runs like this: as §1
The test system of assay [6] is C5a anaphylatoxin chemotactic receptor 1 (Cavia porcellus). Put plainly: Tested for pharmacological activity against C5a receptor in Guinea pig lung parenchyma.

Compound H-YSFKDMPPGR-OH came in with a pD2 in assay [1] of 4.68. Besides, the Platelet aggregation in the assay filed under Cavia porcellus [2] was determined as 80 µM. It took 25.1 µM to reach a half-maximal effect in the assay filed under Homo sapiens (EC50).
In the case of H-YSFKDMQLGR-OH, the pD2 in assay [3] came to 4.51; in assay [1], 5.05. The compound also yielded a Platelet aggregation in the assay filed under Cavia porcellus [2] of 22.9 µM. The values for the EC50 in the assay filed under Cavia porcellus [4], in the assay filed under Cavia porcellus [5] and in the assay filed under Homo sapiens were 37.5 µM, 28.4 µM and 11.2 µM, respectively.
`CC(C)C[C@@H]1NC(=O)[C@@H]2CCCN2C(=O)[C@@H](NC(=O)[C@H](CC(=O)O)NC(=O)[C@H](CCCCN)NC(=O)[C@H](Cc2ccccc2)NC(=O)[C@H](CO)NC(=O)[C@@H](N)Cc2ccc(O)cc2)CSSC[C@@H](C(=O)N[C@@H](CCCN=C(N)N)C(=O)O)NC1=O` (H-YSFKDCPLCR-OH; disulfide 6-9) showed a pD2 in assay [1] of less than 4. The Platelet aggregation in the assay listed under Cavia porcellus [2] was more than 410 µM. This compound showed a half-maximal effective concentration (EC50) in the assay listed under Homo sapiens of 162 µM.
For the compound `CSCC[C@H](NC(=O)[C@H](CC(=O)O)NC(=O)[C@H](CCCCN)NC(=O)[C@H](Cc1ccccc1)NC(=O)[C@H](CO)NC(=O)[C@@H](N)Cc1ccc(O)cc1)C(=O)N1CCC[C@H]1C(=O)N[C@@H](CC(C)C)C(=O)NCC(=O)N[C@@H](CCCN=C(N)N)C(=O)O`, the pD2 came to 5.14 in assay [3] and 6.18 in assay [1]. Besides, the Platelet aggregation in the assay filed under Cavia porcellus [2] was found to be 6.3 µM. For the same compound, the figures for the EC50 in the assay listed under Cavia porcellus [4], in the assay listed under Cavia porcellus [5] and in the assay listed under Homo sapiens were 11.5 µM, 8.1 µM and 1.13 µM, respectively.
In the assay listed under Cavia porcellus [2], H-ISFKDMQLGR-OH registered a Platelet aggregation of 86.3 µM.
In assay [1], `CSCC[C@H](NC(=O)[C@H](CC(=O)O)NC(=O)[C@H](CCCCN)NC(=O)[C@H](Cc1ccccc1)NC(=O)[C@H](CO)NC(=O)[C@@H](N)Cc1ccc(O)cc1)C(=O)N[C@@H](CCC(N)=O)C(=O)N[C@@H](CC(C)C)C(=O)N[C@H](C)C(=O)N[C@@H](CCCN=C(N)N)C(=O)O` yielded a pD2 of 5.42. In the assay listed under Cavia porcellus [2], this compound returned a Platelet aggregation of 20 µM. The compound further displayed an EC50 in the assay filed under Homo sapiens of 12.2 µM.
Compound `CSCC[C@H](NC(=O)[C@H](CC(=O)O)NC(=O)[C@H](CCCCN)NC(=O)[C@H](Cc1ccccc1)NC(=O)[C@H](CO)NC(=O)[C@@H](N)Cc1ccc(O)cc1)C(=O)N[C@@H](CCC(N)=O)C(=O)N[C@@H](CC(C)C)C(=O)N[C@@H](C)C(=O)N[C@@H](CCCN=C(N)N)C(=O)O` returned a pD2 in assay [1] of 4.04. The same compound showed a Platelet aggregation in the assay filed under Cavia porcellus [2] of 34 µM. In the assay listed under Homo sapiens, this compound yielded an EC50 of 122 µM.
H-YSFKGLLLGR-OH: the pD2 in assay [3] is 4.74; in assay [1], 5.21. The compound also came in with a Platelet aggregation in the assay filed under Cavia porcellus [2] of 21 µM. Also, the half-maximal effective concentration (EC50) in the assay filed under Cavia porcellus [4] was found to be 18.1 µM; in the assay filed under Cavia porcellus [5], 22.1 µM; in the assay filed under Homo sapiens, 6.6 µM.
For H-YSFKDMQPGR-OH, the pD2 in assay [3] worked out at 3.64; in assay [1] it was 4.4. Also, the Platelet aggregation in the assay filed under Cavia porcellus [2] was determined as 500 µM. The EC50 was 344 µM in the assay filed under Cavia porcellus [4] and 48 µM in the assay listed under Homo sapiens.
H-YSFKGMPLGR-OH showed a pD2 in assay [1] of 6.23. This compound yielded a Platelet aggregation in the assay listed under Cavia porcellus [2] of 6.3 µM. The same compound came in with an EC50 in the assay filed under Homo sapiens of 0.59 µM.
Taken in the same sequence, the figures for `CSCC[C@H](NC(=O)[C@H](CC(=O)O)NC(=O)[C@H](CCCCN)NC(=O)[C@H](Cc1ccccc1)NC(=O)[C@H](CO)NC(=O)[C@@H](N)Cc1ccc(O)cc1)C(=O)N[C@@H](CCC(N)=O)C(=O)N[C@@H](CC(C)C)C(=O)N1CCC[C@H]1C(=O)N[C@@H](CCCN=C(N)N)C(=O)O` were less than 3, 225 µM and more than 1000 µM.
Taken in the same sequence, the figures for H-YSFKDCPLGR-OH were 5.79, 2.3 µM and 2.04 µM.
Taken in the same sequence, the figures for `CSCC[C@H](NC(=O)[C@H](CC(=O)O)NC(=O)[C@H](CCCCN)NC(=O)[C@H](Cc1ccccc1)NC(=O)[C@H](CO)NC(=O)[C@@H](N)Cc1ccc(O)cc1)C(=O)N1CCC[C@H]1C(=O)N[C@@H](C)C(=O)NCC(=O)N[C@@H](CCCN=C(N)N)C(=O)O` were less than 3, 101 µM and more than 1000 µM.
With `CSCC[C@H](NC(=O)CNC(=O)[C@H](CCCCN)NC(=O)[C@H](Cc1ccccc1)NC(=O)[C@H](CO)NC(=O)[C@@H](N)Cc1ccc(O)cc1)C(=O)N[C@@H](CC(C)C)C(=O)N[C@@H](CC(C)C)C(=O)NCC(=O)N[C@@H](CCCN=C(N)N)C(=O)O`, the figures for the pD2 in assay [3], in assay [1] and in assay [6] were 4.61, 5.34 and 5, respectively. The compound also yielded a Platelet aggregation in the assay listed under Cavia porcellus [2] of 10.5 µM. Further, the EC50 in the assay filed under Cavia porcellus [4] was determined as 26.8 µM; in the assay filed under Cavia porcellus [5], 15.1 µM; in the assay listed under Homo sapiens it was 4.9 µM.
For the compound `C[C@H](NC(=O)[C@@H]1CCCN1C(=O)[C@H](CCS)NC(=O)[C@H](CC(=O)O)NC(=O)[C@H](CCCCN)NC(=O)[C@H](Cc1ccccc1)NC(=O)[C@H](CO)NC(=O)[C@@H](N)Cc1ccc(O)cc1)C(=O)N[C@H](C)C(=O)N[C@@H](CCCN=C(N)N)C(=O)O`, in assay [1], the pD2 came out at 4.86.
In turn, `CSCC[C@H](NC(=O)CNC(=O)[C@H](CCCCN)NC(=O)[C@H](Cc1ccccc1)NC(=O)[C@H](CO)NC(=O)[C@@H](N)Cc1ccc(O)cc1)C(=O)N[C@@H](CC(C)C)C(=O)N[C@@H](CC(C)C)C(=O)NCC(=O)N[C@H](CCCN=C(N)N)C(=O)O` displayed a pD2 in assay [1] of 4.43. The compound further registered a 50% effective concentration (EC50) in the assay listed under Homo sapiens of 40 µM.
Turning to `CC(C)C[C@H](NC(=O)[C@@H]1CCCN1C(=O)[C@H](CS)NC(=O)[C@H](CC(=O)O)NC(=O)[C@H](CCCCN)NC(=O)[C@H](Cc1ccccc1)NC(=O)[C@H](CO)NC(=O)[C@@H](N)Cc1ccc(O)cc1)C(=O)N[C@@H](CS)C(=O)N[C@@H](CCCN=C(N)N)C(=O)O` (H-YSFKDCPLCR-OH), in assay [1], the pD2 was 4.67. The Platelet aggregation in the assay filed under Cavia porcellus [2] amounted to 4.1 µM. The midpoint of the response in the assay filed under Homo sapiens, the EC50, lay at 26.6 µM.
In the case of `CC(C)C[C@H](NC(=O)[C@@H]1CCCN1C(=O)[C@H](C)NC(=O)[C@H](CC(=O)O)NC(=O)[C@H](CCCCN)NC(=O)[C@H](Cc1ccccc1)NC(=O)[C@H](CO)NC(=O)[C@@H](N)Cc1ccc(O)cc1)C(=O)NCC(=O)N[C@@H](CCCN=C(N)N)C(=O)O`, the pD2 in assay [3] is 4.79; in assay [1] it was 6.11. Besides, in the assay filed under Cavia porcellus [2], the Platelet aggregation was found to be 7.4 µM. For the same compound, the EC50 in the assay listed under Cavia porcellus [4] stood at 26.6 µM; in the assay filed under Homo sapiens it was 1.74 µM.

Broadly, the EC50 is the concentration giving half of the maximal effect. Read a high EC50 as weaker potency.
